Measured values published in ChEMBL document CHEMBL5252513, “Identification of a Benzoisoxazoloazepine Inhibitor (CPI-0610) of the Bromodomain and Extra-Terminal (BET) Family as a Candidate for Human Clinical Trials” (J Med Chem, 2016).
Calls of active or inactive are those of the source. The rule behind the calls is not given here.

Tests used:
[1] = Clearance in rat assessed as liver blood flow at 1 mg/kg,iv; format: ADME, organism-based; settings: in vivo
[2] = biological target: Bromodomain-containing protein 8 (Homo sapiens, UniProt Q9H0E9); assay: Displacement of biotinylated JQ1 from BRD8 bromodomain (unknown origin) incubated for 20 mins by AlphaLISA assay
Sequence of Bromodomain-containing protein 8 (Q9H0E9 whole entry, the tested form may be a part): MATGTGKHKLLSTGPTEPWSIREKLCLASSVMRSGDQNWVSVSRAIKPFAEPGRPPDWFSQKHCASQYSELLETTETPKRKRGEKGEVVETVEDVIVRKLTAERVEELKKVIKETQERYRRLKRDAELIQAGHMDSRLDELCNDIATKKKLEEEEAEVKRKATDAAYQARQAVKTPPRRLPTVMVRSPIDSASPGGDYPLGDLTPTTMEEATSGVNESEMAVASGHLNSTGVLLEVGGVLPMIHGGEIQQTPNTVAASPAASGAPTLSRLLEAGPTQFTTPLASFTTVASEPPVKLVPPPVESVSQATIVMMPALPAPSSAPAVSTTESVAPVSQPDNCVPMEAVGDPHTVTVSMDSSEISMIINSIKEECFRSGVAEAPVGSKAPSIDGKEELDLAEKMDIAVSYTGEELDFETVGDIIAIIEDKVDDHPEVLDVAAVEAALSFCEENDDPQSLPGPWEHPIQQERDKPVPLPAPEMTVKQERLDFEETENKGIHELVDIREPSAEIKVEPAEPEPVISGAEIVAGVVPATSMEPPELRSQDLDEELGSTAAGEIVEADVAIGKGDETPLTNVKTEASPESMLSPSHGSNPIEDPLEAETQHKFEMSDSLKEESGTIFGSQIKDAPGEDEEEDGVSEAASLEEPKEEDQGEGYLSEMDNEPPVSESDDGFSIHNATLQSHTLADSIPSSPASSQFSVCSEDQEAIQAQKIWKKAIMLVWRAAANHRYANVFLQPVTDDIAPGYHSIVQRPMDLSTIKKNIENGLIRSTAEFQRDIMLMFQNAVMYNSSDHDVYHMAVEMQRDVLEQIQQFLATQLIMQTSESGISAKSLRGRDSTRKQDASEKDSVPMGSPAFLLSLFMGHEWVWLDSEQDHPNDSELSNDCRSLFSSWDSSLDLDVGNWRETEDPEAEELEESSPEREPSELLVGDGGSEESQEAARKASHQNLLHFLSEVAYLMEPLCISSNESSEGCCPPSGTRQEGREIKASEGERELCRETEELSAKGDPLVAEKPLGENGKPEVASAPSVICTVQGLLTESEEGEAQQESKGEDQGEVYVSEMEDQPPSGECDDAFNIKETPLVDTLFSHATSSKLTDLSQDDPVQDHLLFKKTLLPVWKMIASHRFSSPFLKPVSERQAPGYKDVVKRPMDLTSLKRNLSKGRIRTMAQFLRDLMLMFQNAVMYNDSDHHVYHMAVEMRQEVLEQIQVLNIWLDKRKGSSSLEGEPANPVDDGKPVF

[3] = biological target: T1, ATPase family AAA domain-containing protein 2 (Homo sapiens, UniProt Q6PL18); assay: Displacement of biotinylated JQ1 from ATAD2 bromodomain (unknown origin) incubated for 20 mins by AlphaLISA assay
T1 sequence (Q6PL18 whole entry): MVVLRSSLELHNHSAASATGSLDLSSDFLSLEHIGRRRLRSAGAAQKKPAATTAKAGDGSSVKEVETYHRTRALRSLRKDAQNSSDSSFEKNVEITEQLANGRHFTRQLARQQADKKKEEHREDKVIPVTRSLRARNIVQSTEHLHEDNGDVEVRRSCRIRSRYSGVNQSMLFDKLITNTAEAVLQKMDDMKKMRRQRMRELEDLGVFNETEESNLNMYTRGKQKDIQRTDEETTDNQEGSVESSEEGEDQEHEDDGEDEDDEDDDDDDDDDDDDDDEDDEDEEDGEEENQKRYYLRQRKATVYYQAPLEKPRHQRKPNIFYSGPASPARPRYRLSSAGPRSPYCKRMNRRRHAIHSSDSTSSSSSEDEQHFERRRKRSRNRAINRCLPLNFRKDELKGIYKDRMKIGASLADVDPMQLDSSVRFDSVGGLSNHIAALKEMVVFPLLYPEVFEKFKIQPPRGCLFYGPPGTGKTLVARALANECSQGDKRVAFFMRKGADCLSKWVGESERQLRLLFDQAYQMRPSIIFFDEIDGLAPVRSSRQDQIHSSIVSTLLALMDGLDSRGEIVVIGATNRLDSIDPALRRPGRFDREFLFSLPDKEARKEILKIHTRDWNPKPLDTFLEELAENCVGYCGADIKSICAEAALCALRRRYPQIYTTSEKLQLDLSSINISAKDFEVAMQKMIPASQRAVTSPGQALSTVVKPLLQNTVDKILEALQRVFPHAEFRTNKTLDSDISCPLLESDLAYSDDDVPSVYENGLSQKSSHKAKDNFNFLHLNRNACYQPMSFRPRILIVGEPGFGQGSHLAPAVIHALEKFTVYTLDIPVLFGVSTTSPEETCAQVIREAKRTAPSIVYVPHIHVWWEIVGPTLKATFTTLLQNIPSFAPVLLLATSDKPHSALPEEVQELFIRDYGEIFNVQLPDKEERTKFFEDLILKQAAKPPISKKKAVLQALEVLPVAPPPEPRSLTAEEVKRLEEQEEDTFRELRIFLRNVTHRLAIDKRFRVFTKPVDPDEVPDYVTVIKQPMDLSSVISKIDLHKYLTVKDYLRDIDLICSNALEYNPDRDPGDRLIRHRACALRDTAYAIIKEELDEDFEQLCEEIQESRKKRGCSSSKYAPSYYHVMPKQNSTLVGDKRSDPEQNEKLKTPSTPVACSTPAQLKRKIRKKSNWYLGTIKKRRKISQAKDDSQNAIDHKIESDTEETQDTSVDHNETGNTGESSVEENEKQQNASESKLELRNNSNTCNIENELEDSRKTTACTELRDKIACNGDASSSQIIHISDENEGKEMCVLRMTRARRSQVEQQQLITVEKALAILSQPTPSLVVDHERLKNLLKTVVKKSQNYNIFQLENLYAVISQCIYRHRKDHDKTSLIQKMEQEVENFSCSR

[4] = Toxicity against BALB/c mouse plasma xenografted with human MV4-11 cells assessed as body weight loss at 60 mg/kg,po QD for 28 days; format: organism-based; settings: in vivo, 672 h, time 28 day
Outline: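 Body weight change (%) followed in MV-4-11 AML mouse xenograft during 28 days of oral single-agent dosing (30 mg/kg once or twice daily, 60 mg/kg once daily), vehicle PO BID as control.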

[5] = Tmax in dog at 2.5 mg/kg,po; format: ADME, organism-based, Canis lupus familiaris; settings: in vivo
[6] = Apparent oral clearance in human patient with progression lymphoma at 300 mg,po QD consecutively for 14 days; format: ADME; settings: in vivo, 336 h, time 14 day
Outline: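 Phase I trial in patients with hematologic malignancies, oral dosing once daily with escalating cohorts; values are from the 300 mg dose on day 14. AUC0-24 was taken as exposure over 24 h. Apparent clearance was calculated as Dose/AUC0-24.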

[7] = AUC (0 to infinity) in dog at 2.5 mg/kg,po; format: ADME, organism-based, Canis lupus familiaris; parameters: dose 2.5 mg/kg, route po; settings: in vivo
[8] = Unbound AUC in dog at 2.5 mg/kg,po; format: ADME, organism-based, Canis lupus familiaris; settings: in vivo
MV4-11 [9] = assay: In vivo inhibition of BRD4 in human MV4-11 cells xenografted in BALB/c mouse assessed as reduction in cellular MYC mRNA expression level in tumor at 15 mg/kg,sc BID and measured at 4 hrs by PCR anlaysis; format: functional, organism-based
Outline: (§1)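 Pharmacodynamic study in MV-4-11 AML mouse xenograft. Dosing was 15 mg/kg subcutaneous twice daily. At 4, 8 and 12 h after the second dose, MYC mRNA was measured against vehicle, and compound levels were measured in plasma and tumor. Free plasma concentration was estimated alongside total levels.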

[10] = Cmax in rat at 5 mg/kg,po; format: ADME, organism-based; parameters: dose 5 mg/kg, route po; settings: in vivo
[11] = Half life in dog plasma at 0.5 mg/kg,iv; format: ADME, organism-based, Canis lupus familiaris
CREB-binding protein [12] = biological target: T2, CREB-binding protein (Homo sapiens, UniProt Q92793); assay: Displacement of biotinylated JQ1 from CBP bromodomain (unknown origin) incubated for 20 mins by AlphaLISA assay
T2 sequence (Q92793 whole entry): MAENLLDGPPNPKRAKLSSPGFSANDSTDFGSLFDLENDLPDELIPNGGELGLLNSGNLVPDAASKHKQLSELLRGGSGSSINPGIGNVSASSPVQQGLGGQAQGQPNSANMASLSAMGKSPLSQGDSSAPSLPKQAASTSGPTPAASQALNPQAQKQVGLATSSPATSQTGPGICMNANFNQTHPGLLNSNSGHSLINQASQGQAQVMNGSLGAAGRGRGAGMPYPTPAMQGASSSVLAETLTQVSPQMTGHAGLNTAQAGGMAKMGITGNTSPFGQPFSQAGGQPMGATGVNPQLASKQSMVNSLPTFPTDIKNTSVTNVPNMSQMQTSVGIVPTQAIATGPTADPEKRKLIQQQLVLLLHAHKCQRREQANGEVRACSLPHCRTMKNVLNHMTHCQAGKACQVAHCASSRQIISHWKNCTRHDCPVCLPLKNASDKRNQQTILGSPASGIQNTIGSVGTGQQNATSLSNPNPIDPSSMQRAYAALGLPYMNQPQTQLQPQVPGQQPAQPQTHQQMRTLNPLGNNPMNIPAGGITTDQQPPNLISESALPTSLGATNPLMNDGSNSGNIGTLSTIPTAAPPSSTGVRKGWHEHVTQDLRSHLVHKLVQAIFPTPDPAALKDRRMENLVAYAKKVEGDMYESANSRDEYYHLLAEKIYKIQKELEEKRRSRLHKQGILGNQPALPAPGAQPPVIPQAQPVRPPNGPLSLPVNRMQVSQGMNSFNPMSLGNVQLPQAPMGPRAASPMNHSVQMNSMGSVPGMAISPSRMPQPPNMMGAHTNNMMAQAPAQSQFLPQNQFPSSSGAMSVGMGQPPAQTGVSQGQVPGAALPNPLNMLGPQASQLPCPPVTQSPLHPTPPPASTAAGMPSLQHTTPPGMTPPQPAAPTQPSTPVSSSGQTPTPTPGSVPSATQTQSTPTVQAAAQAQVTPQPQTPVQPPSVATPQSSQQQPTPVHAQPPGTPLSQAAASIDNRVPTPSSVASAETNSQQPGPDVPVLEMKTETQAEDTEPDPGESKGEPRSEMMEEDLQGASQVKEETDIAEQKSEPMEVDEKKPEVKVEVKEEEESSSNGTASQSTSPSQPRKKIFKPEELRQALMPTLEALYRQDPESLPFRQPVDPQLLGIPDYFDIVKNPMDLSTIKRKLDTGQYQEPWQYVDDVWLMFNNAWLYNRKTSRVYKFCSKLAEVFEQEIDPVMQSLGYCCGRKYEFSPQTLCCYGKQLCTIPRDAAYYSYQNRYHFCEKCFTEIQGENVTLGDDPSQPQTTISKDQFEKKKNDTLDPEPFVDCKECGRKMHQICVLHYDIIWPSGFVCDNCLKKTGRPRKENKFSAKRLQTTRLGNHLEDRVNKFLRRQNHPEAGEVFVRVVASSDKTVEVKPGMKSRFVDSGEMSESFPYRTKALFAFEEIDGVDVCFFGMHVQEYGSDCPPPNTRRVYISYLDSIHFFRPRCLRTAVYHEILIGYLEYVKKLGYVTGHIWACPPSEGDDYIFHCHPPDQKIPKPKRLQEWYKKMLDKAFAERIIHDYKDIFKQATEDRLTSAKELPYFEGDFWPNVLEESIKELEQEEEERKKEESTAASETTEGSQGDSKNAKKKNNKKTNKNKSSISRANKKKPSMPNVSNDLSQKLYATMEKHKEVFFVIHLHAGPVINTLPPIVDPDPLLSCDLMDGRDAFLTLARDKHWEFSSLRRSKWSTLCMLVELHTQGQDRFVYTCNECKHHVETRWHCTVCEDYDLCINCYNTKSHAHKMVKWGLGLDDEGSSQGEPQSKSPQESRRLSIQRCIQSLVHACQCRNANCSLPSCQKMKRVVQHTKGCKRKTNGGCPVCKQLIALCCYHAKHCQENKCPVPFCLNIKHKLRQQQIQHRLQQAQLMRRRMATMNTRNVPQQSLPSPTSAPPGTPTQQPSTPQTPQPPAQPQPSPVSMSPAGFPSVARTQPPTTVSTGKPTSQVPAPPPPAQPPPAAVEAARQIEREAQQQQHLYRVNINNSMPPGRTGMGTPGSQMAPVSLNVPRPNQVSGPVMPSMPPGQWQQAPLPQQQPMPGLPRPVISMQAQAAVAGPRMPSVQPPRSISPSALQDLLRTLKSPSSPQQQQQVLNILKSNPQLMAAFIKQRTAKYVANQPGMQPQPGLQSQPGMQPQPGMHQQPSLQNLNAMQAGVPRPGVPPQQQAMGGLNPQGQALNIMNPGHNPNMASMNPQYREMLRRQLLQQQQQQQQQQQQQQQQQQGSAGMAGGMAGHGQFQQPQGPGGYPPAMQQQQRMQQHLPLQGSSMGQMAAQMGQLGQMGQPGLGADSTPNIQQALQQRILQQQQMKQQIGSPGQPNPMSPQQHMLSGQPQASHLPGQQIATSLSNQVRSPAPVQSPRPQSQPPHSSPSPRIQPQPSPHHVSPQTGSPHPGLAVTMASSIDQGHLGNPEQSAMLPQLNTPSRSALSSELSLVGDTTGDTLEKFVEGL

MV4-11 [13] = assay: In vivo inhibition of BRD4 in human MV4-11 cells xenografted in BALB/c mouse assessed as reduction in cellular MYC mRNA expression level in tumor at 15 mg/kg,sc BID and measured for 8 to 12 hrs by PCR anlaysis; format: functional, organism-based; settings: time 8-12 hrs; outline: as §1
[14] = Initial plasma concentration in human patient with progression lymphoma at 300 mg,po QD and measured after 24 hrs; format: ADME; settings: read-out: C0
Outline: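 Trough plasma concentration taken as concentration at 24 h after oral dosing, 300 mg cohort, patients with hematologic malignancies.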

CREB-binding protein [15] = biological target: T2, CREB-binding protein; assay: Binding affinity to CBP bromodomain (unknown origin) incubated for 60 mins by TR-FRET assay
[16] = Oral bioavailability in rat at 5 mg/kg; format: ADME, organism-based; settings: in vivo
[17] = Tmax in mouse at 30 mg/kg,po; format: ADME, organism-based; settings: in vivo
[18] = AUC (0 to infinity) in rat at 5 mg/kg,po; format: ADME, organism-based; parameters: dose 5 mg/kg, route po; settings: in vivo
Cytochrome P450 = assay: Inhibition of CYP450 (unknown origin) at 10 uM; format: ADME, protein assay; settings: human
Outline: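 Cytochrome P450 activity tested with compound at 10 µM against a number of common isoforms; time-dependent inhibition also assessed.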

`Cc1noc2c1-c1ccccc1C(c1ccc(Cl)cc1)=N[C@H]2CC(N)=O` [PELABRESIB] showed a QH [1] of 36%, an IC50 [2] of over 15 µM and an IC50 [3] of over 80 µM. The Activity [4] was “Non-Toxic”, the Tmax [5] was 1.3 h and the CL/F [6] was 21 L/h. The AUC(0-inf) [7] was 28 µM·h, the fAUC [8] was 1.1 µM·h and the inhibition (MV4-11 [9]) was “Active”. For the same compound, the Cmax [10] was 1800 nM, the half-life [11] was 9 h and the IC50 (CREB-binding protein [12]) was over 20 µM. The inhibition (MV4-11 [13]) was “inactive”, the concentration at 24 h [14] was 220 nM and the IC50 (CREB-binding protein [15]) was over 20 µM. For the same compound, the bioavailability [16] was 76%, the Tmax [17] was 0.42 h and the AUC(0-inf) [18] was 9.1 µM·h. For the same compound, the “inhibition (INH)” value (Cytochrome P450) was “Not Active”.
